The values below come from PMC12243159 (RSC Medicinal Chemistry, 2025).

pKi: −log10 of the molar value.

Holding throughout (assay type): biochemical
One test deals with hCA XII (Homo sapiens, UniProt O43570). Kind of test: stopped-flow CO2 hydration assay, hCA XII. Conditions: for pKi: KI hCA XII, stopped-flow hydration assay; for SI I/XII: ratio of KI hCA I to KI hCA XII; for SI II/XII: ratio of KI hCA II to KI hCA XII.
The target of a further test is hCA I (Homo sapiens, UniProt P00915). Kind of test: stopped-flow CO2 hydration assay, hCA I. The gist of the method: (§1)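 Recombinant in-house enzyme, preincubated 15 min at room temperature with inhibitor. Inhibitor stock was 0.1 mM in water, diluted down to 0.01 nM. CO₂ (1.7–17 mM) hydration was followed by stopped-flow with 0.2 mM phenol red at 557 nm, in 20 mM HEPES pH 7.5 with 20 mM Na₂SO₄, over 10–100 s. Initial rates came from six traces and were corrected for the uncatalysed rate. Ki was obtained by non-linear least squares, mean of ≥3 measurements.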

A further test concerns the target hCA IX (Homo sapiens, UniProt Q16790). Kind of test: stopped-flow CO2 hydration assay, hCA IX. Conditions: for SI I/IX: ratio of KI hCA I to KI hCA IX; for SI II/IX: ratio of KI hCA II to KI hCA IX.
In the next test the target is hCA II (Homo sapiens, UniProt P00918). In words: stopped-flow CO2 hydration assay, hCA II. Summed up:
as §1

hCA XII, sequence (O43570 25-354): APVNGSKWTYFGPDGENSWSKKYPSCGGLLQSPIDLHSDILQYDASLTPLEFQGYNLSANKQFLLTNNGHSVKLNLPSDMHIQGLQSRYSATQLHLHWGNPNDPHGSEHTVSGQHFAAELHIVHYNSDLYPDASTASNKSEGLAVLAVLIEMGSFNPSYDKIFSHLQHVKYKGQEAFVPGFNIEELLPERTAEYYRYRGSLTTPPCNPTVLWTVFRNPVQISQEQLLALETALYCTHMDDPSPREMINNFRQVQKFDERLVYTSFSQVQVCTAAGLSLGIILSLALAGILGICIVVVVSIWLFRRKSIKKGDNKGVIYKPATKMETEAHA
hCA I, sequence (P00915 whole entry): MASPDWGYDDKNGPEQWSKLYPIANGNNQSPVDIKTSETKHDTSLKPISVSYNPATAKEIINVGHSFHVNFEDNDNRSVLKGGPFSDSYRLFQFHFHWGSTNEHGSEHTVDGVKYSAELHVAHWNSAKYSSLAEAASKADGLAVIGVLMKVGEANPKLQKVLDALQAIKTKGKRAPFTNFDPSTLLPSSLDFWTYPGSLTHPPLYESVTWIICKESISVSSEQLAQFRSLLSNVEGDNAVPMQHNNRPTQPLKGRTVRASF

With `COCCOc1cc2ncnc(Nc3cccc(-c4cn(CCOCCOCCOCCOCCOCCC(=O)NCc5ccc(S(N)(=O)=O)cc5)nn4)c3)c2cc1OCCOC` [compound 10a, 1-(4-(3-((6,7-Bis(2-methoxyethoxy)quinazolin-4-yl)amino)phenyl)-1H-1,2,3-triazol-1-yl)-N-(4-sulfamoylbenzyl)-3,6,9,12,15-pentaoxaoctadecan-18-amide], at hCA XII, the pKi is 5.48, the “SI I/XII” value is 0.27 and the “SI II/XII” value is 0.08. On hCA I, the pKi was 6.04. In addition, at hCA IX, the negative-log Ki (pKi) is 5.38, the “SI I/IX” value amounted to 0.22 and the “SI II/IX” value was determined as 0.06. For the same molecule, the negative-log Ki (pKi) on hCA II is 6.60.

Turning to `COCCOc1cc2ncnc(Nc3cccc(-c4cn(CCOCCOCCOCCNC(=O)Nc5cccc(S(N)(=O)=O)c5)nn4)c3)c2cc1OCCOC` [compound 7a, 3-(3-(2-(2-(2-(2-(4-(3-((6,7-Bis(2-methoxyethoxy)quinazolin-4-yl)amino)phenyl)-1H-1,2,3-triazol-1-yl)ethoxy)ethoxy)ethoxy)ethyl)ureido)benzenesulfonamide], on hCA XII, the pKi was 7.23, the “SI I/XII” value is listed as 790 and the “SI II/XII” value worked out at 12.3. The molecule further gave a pKi on hCA I of 4.33. Also, on hCA IX, the pKi is 6.55, the “SI I/IX” value is recorded as 164 and the “SI II/IX” value is listed as 2.54. Moreover, the negative logarithm of the Ki (pKi) on hCA II is 6.14.

With `COCCOc1cc2ncnc(Nc3cccc(-c4cn(CCOCCOCCOCCNC(=S)Nc5cccc(S(N)(=O)=O)c5)nn4)c3)c2cc1OCCOC` [compound 8a, 3-(3-(2-(2-(2-(2-(4-(3-((6,7-Bis(2-methoxyethoxy)quinazolin-4-yl)amino)phenyl)-1H-1,2,3-triazol-1-yl)ethoxy)ethoxy)ethoxy)ethyl)thioureido)benzenesulfonamide], at hCA XII, the negative-log Ki (pKi) is 7.14, the “SI I/XII” value came to 636 and the “SI II/XII” value is given as 44.0. Besides, the negative-log Ki (pKi) on hCA I is 4.34. Besides, on hCA IX, the negative logarithm of the Ki (pKi) was 5.72, the “SI I/IX” value came out at 23.8 and the “SI II/IX” value came out at 1.65. The molecule also gave a pKi on hCA II of 5.50.

As for `COCCOc1cc2ncnc(Nc3cccc(-c4cn(CCOCCOCCOCCOCCOCCNC(=O)NCc5ccc(S(N)(=O)=O)cc5)nn4)c3)c2cc1OCCOC` [compound 12c, 4-(21-(4-(3-((6,7-Bis(2-methoxyethoxy)quinazoline-4-yl)amino)phenyl)-1H-1,2,3-triazol-1-yl)-3-oxo-7,10,13,16,19-pentaoxa-2,4-diazahenicosyl)benzenesulfonamide], at hCA XII, the pKi is 6.03, the “SI I/XII” value stood at 0.17 and the “SI II/XII” value was 0.0008. Moreover, the negative logarithm of the Ki (pKi) on hCA I is 6.80. At hCA IX, the negative logarithm of the Ki (pKi) was 6.41, the “SI I/IX” value is 0.41 and the “SI II/IX” value came to 0.002. Besides, the negative-log Ki (pKi) on hCA II is 9.10.

`COCCOc1cc2ncnc(Nc3cccc(-c4cn(CCOCCOCCOCCOCCOCCNC(=S)NCc5ccc(S(N)(=O)=O)cc5)nn4)c3)c2cc1OCCOC` [compound 14c, 4-(21-(4-(3-((6,7-Bis(2-methoxyethoxy)quinazoline-4-yl)amino)phenyl)-1H-1,2,3-triazol-1-yl)-3-thioxo-7,10,13,16,19-pentaoxa-2,4-diazahenicosyl)benzenesulfonamide]: on hCA XII, the negative-log Ki (pKi) was 6.18, the “SI I/XII” value was determined as 7.48 and the “SI II/XII” value was determined as 1.52. The negative logarithm of the Ki (pKi) at hCA I is 5.30. Moreover, on hCA IX, the pKi is 5.43, the “SI I/IX” value is listed as 1.33 and the “SI II/IX” value turned out to be 0.27. On hCA II, this molecule had a pKi of 6.00.
